ChEMBL document CHEMBL1128732, “Synthesis and anticonvulsant activity of N-benzylpyrrolo[2,3-d]-, -pyrazolo[3,4-d]-, and -triazolo[4,5-d]pyrimidines: imidazole ring-modified analogues of 9-(2-fluorobenzyl)-6-(methylamino)-9H-purine” (J Med Chem, 1995)

Columns and labels:
[1] = system: Rattus norvegicus; test: The compound was tested for anticonvulsant activity against maximal electroshock-induced seizures after intraperitoneal administration in rats; assay type: functional
How it was run: (§1)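 Male Wistar rats (Charles River) challenged with maximal electroshock. ED50 is the dose protecting 50% of animals against the hind limb extensor component, calculated by the Miller–Tainter method. With standard error: at least 12 animals per dose level, four doses per compound. Without standard error: three doses, six animals per point. Some compounds were given as the hydrochloride.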

[2] = system: Rattus norvegicus; test: The compound was tested for anticonvulsant activity against maximal electroshock-induced seizures after peroral administration in rats; assay type: functional; how it was run: as §1
[3] = pKa value of the compound; assay type: physicochemical
[4] = Partition coefficient (logP); assay type: physicochemical; conditions: octanol/water
How it was run: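 Octanol–water partition measured with a carbonate-buffered aqueous phase adjusted to pH 10.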

SMILES	ED50 ([1]; Rattus norvegicus, ip) [mg/kg]	ED50 [1] [mg/kg]	ED50 ([2]; Rattus norvegicus, po) [mg/kg]	other results
Nc1ncnc2c1cnn2Cc1ccccc1	> 25	–	–	–
CN(C)c1ncnc2c1ccn2Cc1ccccc1F	–	11	–	ED50 [2]: 12 mg/kg
CNc1ncnc2c1cnn2Cc1ccccc1	7	–	15	–
CNc1ncnc2c1nnn2Cc1ccccc1F	3	–	8	pKa [3]: 2.49; logP [4]: 2.05
Nc1ncnc2c1cnn2Cc1ccccc1F	8	–	14	–
c1ccc(Cn2ccc3c(NC4CC4)ncnc32)cc1	36	–	–	–
Fc1ccccc1Cn1ccc2c(NC3CC3)ncnc21	> 50	–	–	–
CNc1ncnc2c1cnn2Cc1ccccc1F	6	–	8	pKa [3]: 4.4; logP [4]: 1.94
CNc1ncnc2c1ccn2Cc1ccccc1F	6	–	12	pKa [3]: 5.56; logP [4]: 2.11
Nc1ncnc2c1nnn2Cc1ccccc1F	> 25	–	–	–
CN(C)c1ncnc2c1ccn2Cc1ccccc1	–	15	–	–
Nc1ncnc2c1ncn2Cc1ccccc1F	–	4.5	–	ED50 [2]: 12 mg/kg
CNc1ncnc2c1ncn2Cc1ccccc1F [BW-A78U]	–	1.7	–	ED50 [2]: 2.5 mg/kg
O=C1NC(=O)C(c2ccccc2)(c2ccccc2)N1 [PHENYTOIN]	–	10	–	ED50 [2]: 20 mg/kg
